Each block holds one molecule with its values, some of them ahead of it. No end group written: not given here.
Key:
[1] = test system: healthy individuals and persons with T2DM; settings: iv infusion 4 pmol/kg/min, cited from earlier work
[2] = test system: humans with NGT, IGT, or T2DM; experiment: Symptomatic effects of peptide infusions; format: in vivo, human; settings: all three groups; for subjects with mild diarrhea and/or loose stools: within several hours of the infusion
[3] = test system: humans with NGT, IGT, or T2DM; experiment: Graded glucose infusion; format: in vivo, human; settings: for increase of ISR iAUC during the first 40 min compared with albumin: P ≤0.0005; for increase of 240-min ISR iAUC/glucose iAUC compared with albumin: P ≤0.007 vs. albumin
How it was run: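 Subjects fasted 10 h. Arterialized venous blood was drawn from a hand heated to 50–55°C. Glucose ≥120 mg/dL was lowered to 100–120 mg/dL with IV insulin (∼0.01 units/kg every 30 min), then held stable 20 min. Four blinded 240-min GGIs ≥2 weeks apart gave IV peptide or albumin (peptides 4 pmol·kg−1·min−1 in saline/1% albumin). Glucose measured by glucose oxidase; C-peptide by chemiluminescent immunometric assay; ISR by stochastic deconvolution; iAUCs; mixed-effects models, one-tailed t tests.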

healthy humans = settings: intravenous infusion of neurotensin alone; cited from earlier work
[4] = Plasma IR-GIP and IR-xenin levels during and after peptide infusion; format: in vivo; settings: human, iv, 4 pmol ⋅ kg^−1 ⋅ min^−1
How it was run: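 Peptides were infused IV at 4 pmol·kg−1·min−1 in saline with 1% albumin during the graded glucose infusion. Plasma IR-GIP was measured by total-GIP ELISA and IR-xenin by an in-house ELISA. IR-xenin half-life came from levels sampled after infusions stopped (n = 6).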

subjects with mild diarrhea and/or loose stools [2]: 14%
Molecule: CC[C@H](C)[C@H](NC(=O)[C@H](CO)NC(=O)[C@H](Cc1ccc(O)cc1)NC(=O)[C@H](CC(=O)O)NC(=O)[C@H](CO)NC(=O)[C@@H](NC(=O)[C@H](Cc1ccccc1)NC(=O)[C@@H](NC(=O)CNC(=O)[C@H](CCC(=O)O)NC(=O)[C@H](C)NC(=O)[C@@H](N)Cc1ccc(O)cc1)[C@@H](C)O)[C@@H](C)CC)C(=O)N[C@@H](C)C(=O)N[C@@H](CCSC)C(=O)N[C@@H](CC(=O)O)C(=O)N[C@@H](CCCCN)C(=O)N[C@H](C(=O)N[C@@H](Cc1c[nH]cn1)C(=O)N[C@@H](CCC(N)=O)C(=O)N[C@@H](CCC(N)=O)C(=O)N[C@@H](CC(=O)O)C(=O)N[C@@H](Cc1ccccc1)C(=O)N[C@H](C(=O)N[C@@H](CC(N)=O)C(=O)N[C@@H](Cc1c[nH]c2ccccc12)C(=O)N[C@@H](CC(C)C)C(=O)N[C@@H](CC(C)C)C(=O)N[C@@H](C)C(=O)N[C@@H](CCC(N)=O)C(=O)N[C@@H](CCCCN)C(=O)NCC(=O)N[C@@H](CCCCN)C(=O)N[C@@H](CCCCN)C(=O)N[C@@H](CC(N)=O)C(=O)N[C@@H](CC(=O)O)C(=O)N[C@@H](Cc1c[nH]c2ccccc12)C(=O)N[C@@H](CCCCN)C(=O)N[C@@H](Cc1c[nH]cn1)C(=O)N[C@@H](CC(N)=O)C(=O)N[C@H](C(=O)N[C@H](C(=O)N[C@@H](CCC(N)=O)C(=O)O)[C@@H](C)O)[C@@H](C)CC)C(C)C)[C@@H](C)CC [GIP, glucose-dependent insulinotropic polypeptide]
increase of insulin release during a hyperglycemic clamp ([1]; healthy individuals): approximately fourfold
effect on insulin release during a hyperglycemic clamp ([1]; persons with T2DM): ineffective
increase of resting heart rate [2]: ~8 bpm
reduction of mean arterial blood pressure [2]: 10–15 mmHg
ISR iAUC during the first 40 min of the GGI ([3]; subjects with IGT, G+X vs GIP alone P = 0.002): 10,016 ± 1,524 pmol insulin secreted/40 min
increase of ISR iAUC during the first 40 min compared with albumin ([3]; subjects with IGT): 6.1 fold
increase of 240-min ISR iAUC/glucose iAUC compared with albumin ([3]; subjects with IGT): 1.5 fold
time of peak early insulin secretory response (ISR) ([3]; subjects with IGT, time into the infusions): 20 min
ISR iAUC during the first 40 min of the GGI ([3]; subjects with NGT, G+X vs GIP alone P = 0.048): 7,998 ± 1,263 pmol insulin secreted/40 min
increase of ISR iAUC during the first 40 min compared with albumin ([3]; subjects with NGT): 4.6 fold
increase of 240-min ISR iAUC/glucose iAUC compared with albumin ([3]; subjects with NGT): 1.7 fold
time of peak early insulin secretory response (ISR) ([3]; subjects with NGT, time into the GGI): ≤ 10 min
ISR iAUC during the first 40 min of the GGI ([3]; subjects with T2DM, G+X vs GIP alone P = 0.18): 10,062 ± 2,290 pmol insulin secreted/40 min
increase of ISR iAUC during the first 40 min compared with albumin ([3]; subjects with T2DM): 8.7 fold
increase of 240-min ISR iAUC/glucose iAUC compared with albumin ([3]; subjects with T2DM): 1.9 fold

Molecule: neurotensin
change in blood pressure or plasma levels of glucose, insulin, or glucagon (healthy humans): no significant change

half-life [4]: 2.5 ± 0.3 min
subjects with mild diarrhea and/or loose stools [2]: 21%
Molecule: MLTKFETKSARVKGLSFHPKRPWIL [xenin-25, Xenin-25]
increase of resting heart rate [2]: no effect
reduction of mean arterial blood pressure [2]: no effect

— publication PMC3379667 (Diabetes, 2012)
